Laboratory results taken from ChEMBL document CHEMBL2331234, “Novel analgesic/anti-inflammatory agents: 1,5-diarylpyrrole nitrooxyalkyl ethers and related compounds as cyclooxygenase-2 inhibiting nitric oxide donors” (J Med Chem, 2013).
Activity calls are given as the source filed them. The calls are words filed in the database; no cut-off is given here.

Tests used:
Aorta [1] = experiment: Vasorelaxant activity in Wistar rat endothelium-removed thoracic aortic rings assessed as reduction of KCl-induced vasoconstriction at 0.001 uM to 10 uM treated after KCl-challenge relative to control; assay type: functional
Summary of the method: (§1)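 Thoracic aortic rings from male Wistar rats (250-350 g), endothelium removed by rubbing; removal confirmed as <10% relaxation to ACh 10 µM in KCl 30 mM-contracted rings. Rings contracted with KCl 30 mM; at plateau, 3-fold increasing compound concentrations (1 nM-10 µM) added. Isometric tension recorded. Emax given as % of KCl tone; pIC50 as -log molar concentration halving that tone. 6-10 experiments; also run with ODQ 1 µM.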

J774 = experiment: Selectivity index, ratio of IC50 for COX1 in mouse J774 cells […]; assay type: cell-based
[2] = target: T1, Prostaglandin G/H synthase 2 (Mus musculus, UniProt Q05769); experiment: Inhibition of Escherichia coli lipopolysaccharide-induced COX2 activity in mouse J774 cells assessed as decrease in PGE2 levels after 24 hrs by RIA; assay type: cell-based
T1 sequence (Q05769 whole entry): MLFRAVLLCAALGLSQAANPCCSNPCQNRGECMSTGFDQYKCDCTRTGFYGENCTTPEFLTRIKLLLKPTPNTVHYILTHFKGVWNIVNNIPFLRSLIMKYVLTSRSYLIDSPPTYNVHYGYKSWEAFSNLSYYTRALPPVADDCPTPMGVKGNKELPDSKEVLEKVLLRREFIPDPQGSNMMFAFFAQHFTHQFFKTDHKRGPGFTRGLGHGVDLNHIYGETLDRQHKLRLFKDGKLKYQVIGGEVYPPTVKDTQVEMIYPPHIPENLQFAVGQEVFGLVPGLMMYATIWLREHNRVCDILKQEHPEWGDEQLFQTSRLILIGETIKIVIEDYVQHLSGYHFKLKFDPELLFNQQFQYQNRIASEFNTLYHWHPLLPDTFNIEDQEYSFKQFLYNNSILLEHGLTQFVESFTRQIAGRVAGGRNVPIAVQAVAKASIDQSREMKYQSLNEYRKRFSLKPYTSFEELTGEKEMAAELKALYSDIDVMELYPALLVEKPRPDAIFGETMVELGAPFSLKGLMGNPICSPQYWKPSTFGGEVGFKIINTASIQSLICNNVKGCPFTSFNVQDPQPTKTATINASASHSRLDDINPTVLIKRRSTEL
Summary of the method: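 Adhered cells in DMEM/10% FBS were stimulated with E. coli LPS 10 µg/mL for 24 h with compound present at 0.01-10 µM. Supernatant PGE2 was measured by RIA. IC50 came from a variable-slope sigmoidal fit.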

[3] = target: T2, Prostaglandin G/H synthase 1 (Mus musculus, UniProt P22437); experiment: Inhibition of arachidonic acid-induced COX1 activity in mouse J774 cells assessed as decrease in PGE2 levels incubated for 15 mins prior to arachidonic acid-challenge measured after 30 mins by RIA; assay type: cell-based
T2 sequence (P22437 whole entry): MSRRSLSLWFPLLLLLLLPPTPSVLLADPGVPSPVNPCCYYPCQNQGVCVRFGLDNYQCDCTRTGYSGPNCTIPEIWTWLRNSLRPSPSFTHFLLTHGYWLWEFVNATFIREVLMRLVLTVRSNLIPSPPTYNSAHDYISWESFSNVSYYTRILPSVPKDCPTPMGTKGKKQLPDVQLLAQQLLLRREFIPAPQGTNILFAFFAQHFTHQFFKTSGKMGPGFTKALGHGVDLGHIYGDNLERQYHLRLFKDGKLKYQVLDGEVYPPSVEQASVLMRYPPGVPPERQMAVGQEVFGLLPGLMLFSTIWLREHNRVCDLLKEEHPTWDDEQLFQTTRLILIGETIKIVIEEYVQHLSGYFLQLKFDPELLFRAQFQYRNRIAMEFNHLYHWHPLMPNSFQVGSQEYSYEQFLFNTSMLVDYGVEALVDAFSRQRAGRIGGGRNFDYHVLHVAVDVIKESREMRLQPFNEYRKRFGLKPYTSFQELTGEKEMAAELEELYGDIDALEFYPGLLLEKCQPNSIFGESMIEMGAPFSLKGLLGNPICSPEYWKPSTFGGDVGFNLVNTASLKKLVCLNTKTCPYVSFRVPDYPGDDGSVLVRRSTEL
Summary of the method: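 Cells were in DMEM with 10% FBS and adhered for 2 h at 37 °C. They were pretreated with compound (10 µM; 0.1-1 µM where inhibition exceeded 50%) for 15 min, then given 15 µM arachidonic acid for 30 min at 37 °C. Supernatant PGE2 was measured by RIA. Triplicate wells were used and the mean of three experiments reported. IC50 came from a variable-slope sigmoidal fit.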

Rattus norvegicus [4] = experiment: Antiinflammatory activity in Sprague-Dawley/Wistar rat assessed as decrease in carrageenan-induced hyperalgesia at 20 mg/kg, po administered 4 hrs after carrageenan-challenge measured after 120 mins (reference value: 31.4 +/- 3.7 g); assay type: functional
Rattus norvegicus [5] = experiment: Antiinflammatory activity in Sprague-Dawley/Wistar rat assessed as decrease in carrageenan-induced hyperalgesia at 20 mg/kg, po administered 4 hrs after carrageenan-challenge measured after 60 mins (reference value: 33.9 +/- 3.7 g); assay type: functional
Rattus norvegicus [6] = experiment: Antiinflammatory activity in Sprague-Dawley/Wistar rat assessed as decrease in carrageenan-induced hyperalgesia at 20 mg/kg, po administered 4 hrs after carrageenan-challenge measured after 30 mins (reference value: 34.8 +/- 3.0 g); assay type: functional
Mus musculus = experiment: Antinociceptive activity in po dosed Swiss albino mouse assessed as reduction in number of acetic acid-induced writhing counted 5 mins after acetic acid challenge counted for 10 mins; assay type: functional; details: read-out: MED
Summary of the method: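 Male Swiss albino mice (23-25 g) dosed orally, then given 0.6% acetic acid (10 mL/kg) ip. Stretching movements counted for 10 min, starting 5 min after the acetic acid. Control group received CMC. At least 7 mice/group; mean ± SEM, ANOVA with Fisher's PLSD.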

Rattus norvegicus [7] = experiment: Antiinflammatory activity in Sprague-Dawley/Wistar rat assessed as decrease in carrageenan-induced paw edema at 20 mg/kg, po administered 3 hrs 30 mins after carrageenan-challenge measured after 60 mins (reference value: 2.48 +/- 0.06 mL); assay type: functional
Rattus norvegicus [8] = experiment: Antiinflammatory activity in Sprague-Dawley/Wistar rat assessed as decrease in carrageenan-induced hyperalgesia at 40 mg/kg, po administered 4 hrs after carrageenan-challenge measured after 30 mins (reference value: 34.8 +/- 3.0 g); assay type: functional
Aorta [9] = experiment: Vasorelaxant activity in Wistar rat endothelium-removed thoracic aortic rings assessed as reduction of KCl-induced vasoconstriction at 0.001 uM to 10 uM treated after KCl-challenge in presence of guanylate cyclase inhibitor 1H-[1,2,4]-oxadiazolo[4,3-a]quinoxalin-1-one; assay type: functional, tissue-based
Summary of the method: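 Endothelium-denuded aortic rings from male Wistar rats (250-350 g) were preincubated with ODQ 1 µM. Rings were contracted with KCl 30 mM, then given 3-fold increasing concentrations from 1 nM to 10 µM. Emax is the % relaxation of KCl tone. pIC50 was calculated when efficacy reached 50%, from 6-10 experiments.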

Aorta [10] = experiment: Vasorelaxant activity in Wistar rat endothelium-removed thoracic aortic rings assessed as reduction of KCl-induced vasoconstriction treated after KCl-challenge; assay type: functional, tissue-based; summary of the method: as §1
Rattus norvegicus [11] = experiment: Antiinflammatory activity in Sprague-Dawley/Wistar rat assessed as decrease in carrageenan-induced paw edema at 40 mg/kg, po administered 3 hrs 30 mins after carrageenan-challenge measured after 60 mins (reference value: 2.48 +/- 0.06 mL); assay type: functional
Rattus norvegicus [12] = experiment: Antiinflammatory activity in Sprague-Dawley/Wistar rat assessed as decrease in carrageenan-induced hyperalgesia at 40 mg/kg, po administered 4 hrs after carrageenan-challenge measured after 120 mins (reference value: 31.4 +/- 3.7 g); assay type: functional
Rattus norvegicus [13] = experiment: Antiinflammatory activity in Sprague-Dawley/Wistar rat assessed as decrease in carrageenan-induced hyperalgesia at 40 mg/kg, po administered 4 hrs after carrageenan-challenge measured after 60 mins (reference value: 33.9 +/- 3.7 g); assay type: functional

| SMILES | Emax (Aorta [1]) | Ratio IC50 (J774) | IC50 [2] [µM] | IC50 [3] [µM] | Activity (Rattus norvegicus [4]) [g] | Activity (Rattus norvegicus [5]) [g] | Activity (Rattus norvegicus [6]) [g] | minimal effective dose (Mus musculus) [mg/kg] | Activity (Rattus norvegicus [7]) [mL] | Activity (Rattus norvegicus [8]) [g] | Activity (Aorta [9]) | IC50 (Aorta [10]) [µM] | pIC50 (Aorta [10]) | Activity (Rattus norvegicus [11]) [mL] | Activity (Rattus norvegicus [12]) [g] | Activity (Rattus norvegicus [13]) [g] | Activity (Aorta [10]) |
| --- | --- | --- | --- | --- | --- | --- | --- | --- | --- | --- | --- | --- | --- | --- | --- | --- | --- |
| Cc1c(CCOCCCO[N+](=O)[O-])cc(-c2ccc(S(C)(=O)=O)cc2)n1-c1cccc(F)c1 | inactive | 126 | 0.023 | 2.9 |  |  |  |  |  |  |  |  |  |  |  |  |  |
| Cc1c(CCOCCO)cc(-c2ccc(S(C)(=O)=O)cc2)n1-c1ccccc1 | inactive |  |  | > 10 | 37.8 | 49.2 | 56.6 | 10 | 1.34 |  |  |  |  |  |  |  |  |
| Cc1c(CCOCCO[N+](=O)[O-])cc(-c2ccc(S(C)(=O)=O)cc2)n1-c1cccc(F)c1 |  | > 357 | 0.027 | > 10 | 35.2 | 40.7 | 43.9 | 40 | 2.16 | 47.3 | inactive | 4.79 | Dose-dependent effect | 2.08 | 34.3 | 41 |  |
| Cc1c(CCOCCCO[N+](=O)[O-])cc(-c2ccc(S(C)(=O)=O)cc2)n1-c1ccccc1 | 48% | > 667 |  | > 10 | 45.6 | 51.6 | 53.7 | 20 | 1.8 |  | inactive | ≥ 10 | Dose-dependent effect |  |  |  |  |
| Cc1c(CCOCCO)cc(-c2ccc(S(C)(=O)=O)cc2)n1-c1ccc(F)c(F)c1 | inactive | > 23.8 |  | > 10 | 41.4 | 46.7 | 43.6 | 20 | 2.16 | 53.2 |  |  |  | 1.96 | 49.3 | 55.2 |  |
| O=[N+]([O-])OCC(CO[N+](=O)[O-])O[N+](=O)[O-] [NITROGLYCERIN] | 93% |  |  |  |  |  |  |  |  |  |  |  |  |  |  |  |  |
| Cc1c(CCOCCCO[N+](=O)[O-])cc(-c2ccc(S(C)(=O)=O)cc2)n1-c1ccc(F)cc1 | inactive | > 52.6 |  | > 10 |  |  |  |  |  |  |  |  |  |  |  |  |  |
| Cc1c(CCOCCO[N+](=O)[O-])cc(-c2ccc(S(C)(=O)=O)cc2)n1-c1ccc(F)c(F)c1 |  | > 10.9 |  | > 10 | 38.8 | 46.9 | 44.6 | 20 | 2.19 | 49.5 | inactive | ≥ 10 | Dose-dependent effect | 2.1 | 35.3 | 42.5 |  |
| Cc1c(CCOCCO)cc(-c2ccc(S(C)(=O)=O)cc2)n1-c1cccc(F)c1 | inactive | > 217 |  | > 10 | 37.2 | 48.6 | 46.9 | 20 | 2.46 | 51.4 |  |  |  | 2.12 | 39.5 | 45.3 |  |
| Cc1c(CCOCCO[N+](=O)[O-])cc(-c2ccc(S(C)(=O)=O)cc2)n1-c1ccccc1 |  | > 588 |  | > 10 | 48.7 | 55.3 | 54.2 | 10 | 1.45 |  | inactive | 6.03 |  |  |  |  | Dose-dependent effect |
| Cc1c(CCOCCCO)cc(-c2ccc(S(C)(=O)=O)cc2)n1-c1ccccc1 | inactive | > 1.11 | 8.99 | > 10 | 46.6 | 50.3 | 52.9 | 20 | 1.86 |  |  |  |  |  |  |  |  |
| Cc1c(CCOCCCO)cc(-c2ccc(S(C)(=O)=O)cc2)n1-c1ccc(F)cc1 | inactive | > 10.6 |  | > 10 |  |  |  |  |  |  |  |  |  |  |  |  |  |
| Cc1c(CCOCCCO)cc(-c2ccc(S(C)(=O)=O)cc2)n1-c1cccc(F)c1 | inactive | 15.4 | 0.24 | 3.7 |  |  |  |  |  |  |  |  |  |  |  |  |  |
